# The list is not random: actives were taken first. Their share in the collection is about 2.3%.
# ABCB1 inh: ABCB1 efflux pump inhibitors, primary screen, cell-based, multiplex, flow cytometry, ABCG2 counter-screen. CCRF-Adr cells, JC-1 efflux. AID 1326, 2008. inhibition, % at 6.6 µM. 0.067% of 190,000 active; in the data active = inhibition above about 40%;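 note: 0% = vehicle and 100% = reference inhibitor; higher value means more JC-1 retained so stronger ABCB1 efflux block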
# Arbovirus inh: antivirals against arbovirus infection, primary screen, cell-based, full library, 10K replicate subset | arbovirus infection cell-based antiviral screen | inhibition, % at 10 µM | 0.37% of 200,000 active | AID 1251, 2008; in the data active = inhibition above about 30%
# RAM network inh: inhibitors of the yeast RAM network, primary screen, dse1pr::URA3 reporter, 5-FOA selection. 1.8% of 190,000 active. inhibition, % at 50 µM. S. cerevisiae dse1pr::URA3 reporter, 5-FOA growth OD615, 2 d; analog-sensitive cbk1-as2 kinase mutant strain. AID 868, 2007;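 active = inhibition above a set limit, 3 SD over mean compound inhibition, cut at about 8.4% in these data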;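 note: 0% = DMSO-only wells with no growth and 100% = 10 µM 1-NA-PP1 full growth; inhibition rescues growth on 5-FOA so higher OD means more RAM inhibition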
# ABCG2 inh: ABCG2 efflux pump inhibitors, primary screen, multiplex with ABCB1, IgMXP3 cells, flow cytometry; Broad substrate specificity ATP-binding cassette transporter ABCG2 (Homo sapiens), Q9UNQ0; JC-1 efflux; inhibition, % at 6.6 µM; 0.1% of 190,000 active; AID 1325, 2008;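 active = inhibition above 80%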;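 note: 0% = DMSO and 100% = nicardipine control wells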
# Target sequence (Q9UNQ0 whole entry, looked up): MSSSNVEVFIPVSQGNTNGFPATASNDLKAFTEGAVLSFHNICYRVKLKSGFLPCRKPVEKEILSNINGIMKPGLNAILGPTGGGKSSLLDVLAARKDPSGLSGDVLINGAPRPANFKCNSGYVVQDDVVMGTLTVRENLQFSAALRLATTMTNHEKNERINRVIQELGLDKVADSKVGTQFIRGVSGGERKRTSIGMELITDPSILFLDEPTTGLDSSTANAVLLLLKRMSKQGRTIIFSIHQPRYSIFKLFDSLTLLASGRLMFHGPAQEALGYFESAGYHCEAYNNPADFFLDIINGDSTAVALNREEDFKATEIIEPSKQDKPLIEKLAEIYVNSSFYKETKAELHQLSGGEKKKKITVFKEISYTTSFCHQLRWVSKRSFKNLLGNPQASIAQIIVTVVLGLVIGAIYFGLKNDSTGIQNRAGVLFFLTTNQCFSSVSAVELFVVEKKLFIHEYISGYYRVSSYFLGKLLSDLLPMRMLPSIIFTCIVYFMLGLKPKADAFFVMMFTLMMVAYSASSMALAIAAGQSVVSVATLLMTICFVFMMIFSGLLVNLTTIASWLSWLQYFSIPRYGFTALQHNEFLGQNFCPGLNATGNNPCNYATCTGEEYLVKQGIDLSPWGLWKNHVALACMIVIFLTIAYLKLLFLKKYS
#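 Test system: IgMXP3 cells (ABCG2) mixed with DDAO far-red-labelled CCRF-Adr cells (ABCB1). Reagent: JC-1 transporter substrate. Compound dosing: single test compound dose, 6.6 µM final. Times: 10 min compound exposure, 25 °C. Detection: flow cytometry of retained JC-1 fluorescence. Read-out basis: efflux inhibition in percent versus controls. Controls: nicardipine and DMSO wells.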
# An asterisk follows results filed as active; . = no result shown.
SMILES,ABCB1 inh,Arbovirus inh,RAM network inh,ABCG2 inh
CCCCCCSc1nc(O)c(C2OC(=O)c3c2ccc(OC)c3OC)c(=O)n1-c1ccccc1 (stereo not drawn),0,28,8.6*,-1
CCCOc1ccc(C(=O)CCNc2cccc(Cl)c2)cc1,-1,2,9.8*,2
Clc1ccc(CSc2ccc(-c3ccccn3)nn2)cc1,0,-26,1,0
O=C1CC(NC(=O)C(F)(F)F)=NN1c1ccccc1,0,-27,1,2
COc1ccccc1NS(=O)(=O)c1ccc(Cl)c(NC(=O)c2sc3cc(Cl)ccc3c2Cl)c1,-1,-13,9.0*,-6
CCCOc1ccc(-c2nc(C#N)c(N3CCc4ccccc4C3)o2)cc1,0,0,11*,0
CN(C)c1ccc(NC(=O)COC(=O)Cn2nnc3ccccc32)cc1,1,-3,2,1
O=C(NCc1cccs1)Nc1cc(Cl)ccc1Cl,0,2,2,3
COCCN(C(=O)C1CCCC1)c1c(N)n(Cc2ccccc2)c(=O)[nH]c1=O,3,1,1,9
O=C(O)C1CCC(Cn2c(SCc3cc(=O)n4cc(Cl)ccc4n3)nc3ccsc3c2=O)CC1 (stereo not drawn),0,3,9.2*,4
Cc1ccc(NC(=O)C(C)[n+]2ccccc2)cc1[N+](=O)[O-] (stereo not drawn),0,0,1,0
CCOC(=O)c1c(C)nc2sc(C(=O)Nc3ccc(OC)cc3)c(N)c2c1-c1ccc(OC)cc1,1,-12,8.7*,0
CN(Cc1cccs1)C(=O)COC(=O)CNC(N)=O,0,18,1,0
CCOc1ccc(N2C(=O)/C(=C/c3cccs3)N(C)C2=S)cc1,0,-11,1,-3
CCOC(=O)c1ccc(N2C(=O)C3C(/C=C/c4ccccc4)OC4(C(=O)c5ccccc5C4=O)C3C2=O)cc1 (stereo not drawn),1,73*,3,12
O=c1oc(-c2cc3ccccc3o2)nc2sc3c(c12)CCCC3,0,78*,4,8
COc1cccc(N(C(=O)CCl)C(C(=O)NCCc2ccccc2)c2cccs2)c1 (stereo not drawn),1,-35,9.2*,6
O=C(CNC(=S)N(Cc1ccccc1)Cc1cccs1)NCc1ccc(F)cc1,1,-19,8.8*,4
CC1CCC2C(=O)N(c3ccc(S(=O)(=O)c4ccccc4)cc3)C(=O)C2C1 (stereo not drawn),1,2,5,1
CC1(C)CC(NCCN2CCN(C3=CC(=C(C#N)C#N)CC(C)(C)C3)CC2)=CC(=C(C#N)C#N)C1,0,-7,0,5
CCCN(CCC)C(=O)CSc1nc2ccccc2c(=O)n1CC1COc2ccccc2O1 (stereo not drawn),7,-5,9.0*,10
Cc1ccc2cc(CCNS(=O)(=O)c3ccc(F)cc3)c(=O)[nH]c2c1,1,3,2,2
Cc1ccc(C(=O)Nc2scc(-c3ccccc3)c2C(=O)O)o1,0,62*,1,0
COc1cc(/C=C(/C#N)c2ccccc2F)ccc1OCc1ccccc1,0,1,10*,8
COc1ccc(N2C(=O)C3ON(C4SC(=S)N(C)C4(C)C)C(c4ccc(Cl)cc4)C3C2=O)cc1 (stereo not drawn),1,3,2,2
SMILES,ABCB1 inh,Arbovirus inh,RAM network inh,ABCG2 inh
O=c1c2ccccc2n(Cc2cccc(F)c2)c(=O)n1C1CCCC1,0,-5,9.3*,2
CC1CCc2c(sc(NC(=O)c3ccccc3C(=O)O)c2C#N)C1 (stereo not drawn),0,59*,3,-1
CCNc1nc(NCC)nc(SCCOC(=O)c2ccccc2)n1,0,3,1,13
Cc1ccc(CSc2ncnc3c2cnn3-c2ccc(C)cc2)cc1,-1,14,9.5*,-2
C(=N\Nc1nc(-c2ccccc2)cs1)/c1ccco1,0,36*,0,-1
Cc1ccccc1C(C(=O)NC1CCCC1)N(C(=O)Cc1cccs1)c1ccc2c(c1)OCCO2 (stereo not drawn),2,-30,3,3
COC(=O)C1=C(O)C(C(=O)OC)C(c2ccc(C)cc2)C(C#N)(C#N)C1c1ccc(C)cc1 (stereo not drawn),0,-2,8.5*,1
CCOc1cc(/C=N/NC(=O)c2ccc(-c3csc(Nc4ccc(C)cc4)n3)cc2)ccc1OCC(=O)O,-3,-13,8.9*,-5
COc1ccc(/C=C/c2nc(-c3ccccc3O)n[nH]2)cc1OC,0,30*,0,17
CCN1C(=O)/C(=C/C=C2/SCCN2C)SC1=S,0,-1,2,1
Cc1ccc(OCc2nc(-c3cccs3)no2)c([N+](=O)[O-])c1,1,-5,8.7*,18
